{
  "source": "ChEMBL document CHEMBL1671761",
  "about": "“Preclinical characterization of BI 201335, a C-terminal carboxylic acid inhibitor of the hepatitis C virus NS3-NS4A protease” (Antimicrob Agents Chemother, 2010)",
  "key": {"[1]": {"molecular_target": "Histamine H1 receptor (Homo sapiens) (UniProt P35367)", "assay": "Inhibition of human H1 receptor at 10 uM"}, "Huh-7": {"test_system": "Huh-7", "assay": "Cytotoxicity activity against human HuH7 cells by MTT assay", "format": "functional", "summary_of_the_method": "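MTT assay in proliferating Huh-7 cells exposed 72 h to serial inhibitor dilutions; formazan read at 570 nm. CC50 taken from percent inhibition.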"}, "[2]": {"molecular_target": "Coagulation factor VII (Homo sapiens) (UniProt P08709)", "sequence (P08709 61-212 limits assumed)": "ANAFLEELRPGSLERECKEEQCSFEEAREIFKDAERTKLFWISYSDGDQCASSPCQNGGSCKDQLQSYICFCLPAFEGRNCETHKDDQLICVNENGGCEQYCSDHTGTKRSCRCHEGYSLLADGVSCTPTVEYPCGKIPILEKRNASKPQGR", "sequence (P08709 213-466 limits assumed)": "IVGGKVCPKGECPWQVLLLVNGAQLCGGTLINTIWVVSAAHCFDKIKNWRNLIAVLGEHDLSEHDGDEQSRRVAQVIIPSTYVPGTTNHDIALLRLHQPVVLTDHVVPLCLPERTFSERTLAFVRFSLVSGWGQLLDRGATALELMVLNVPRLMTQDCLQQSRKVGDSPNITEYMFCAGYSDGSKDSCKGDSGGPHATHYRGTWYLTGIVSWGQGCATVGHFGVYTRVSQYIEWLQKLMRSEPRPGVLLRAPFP", "assay": "Inhibition of human factor 7a at 10 uM"}, "Caspase-4 (Homo sapiens)": {"molecular_target": "Caspase-4 (Homo sapiens) (UniProt P49662)", "sequence (P49662 81-270 limits assumed)": "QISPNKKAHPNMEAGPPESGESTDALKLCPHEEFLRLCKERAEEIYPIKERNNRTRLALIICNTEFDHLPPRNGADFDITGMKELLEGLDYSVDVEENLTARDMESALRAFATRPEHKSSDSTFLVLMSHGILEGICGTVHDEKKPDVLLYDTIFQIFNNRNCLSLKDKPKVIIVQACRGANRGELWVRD", "sequence (P49662 290-377 limits assumed)": "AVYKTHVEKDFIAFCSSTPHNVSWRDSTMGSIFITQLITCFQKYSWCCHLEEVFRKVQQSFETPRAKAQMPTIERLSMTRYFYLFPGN", "assay": "Inhibition of human caspase-4 at 10 uM"}, "[3]": {"molecular_target": "Sodium-dependent noradrenaline transporter (Homo sapiens) (UniProt P23975)", "sequence (P23975 whole entry)": "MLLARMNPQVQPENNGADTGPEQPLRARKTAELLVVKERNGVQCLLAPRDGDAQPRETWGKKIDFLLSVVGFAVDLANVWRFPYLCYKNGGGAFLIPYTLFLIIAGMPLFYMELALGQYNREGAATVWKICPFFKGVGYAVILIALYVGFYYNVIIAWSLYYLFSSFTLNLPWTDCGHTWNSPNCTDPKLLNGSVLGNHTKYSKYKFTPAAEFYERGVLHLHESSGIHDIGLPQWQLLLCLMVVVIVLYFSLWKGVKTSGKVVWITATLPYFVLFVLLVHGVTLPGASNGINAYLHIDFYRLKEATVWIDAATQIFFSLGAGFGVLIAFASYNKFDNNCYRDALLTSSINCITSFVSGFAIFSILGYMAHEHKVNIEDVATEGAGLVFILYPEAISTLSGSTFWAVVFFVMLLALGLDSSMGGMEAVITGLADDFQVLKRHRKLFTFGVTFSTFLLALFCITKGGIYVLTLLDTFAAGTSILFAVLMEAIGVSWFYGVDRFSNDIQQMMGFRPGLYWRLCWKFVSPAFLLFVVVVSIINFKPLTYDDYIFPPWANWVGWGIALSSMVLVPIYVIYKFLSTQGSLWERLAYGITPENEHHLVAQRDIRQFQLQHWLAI", "assay": "Inhibition of human norepinephrine transporter at 10 uM"}, "Homo sapiens [4]": {"species": "Homo sapiens", "assay": "Inhibition of human chymotrypsin at 10 uM"}, "[5]": {"molecular_target": "Neprilysin (Homo sapiens) (UniProt P08473)", "assay": "Inhibition of human neutral endopeptidase at 10 uM"}, "Homo sapiens [6]": {"species": "Homo sapiens", "assay": "Inhibition of human dopamine receptor 4.2 at 10 uM"}, "Hepatitis C virus [7]": {"test_system": "Hepatitis C virus", "assay": "Antiviral activity against HCV 2a clone JFH1 infected in Huh7 cells assessed as inhibition of viral replication after 72 hrs by RT-PCR", "format": "functional, organism-based, Hepacivirus hominis", "conditions": "genotype 2a clone JFH1, Huh-7, 72 h", "summary_of_the_method": "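Genotype 2a replicon (Huh-7 cells carrying an unadapted JFH-1 NS3-NS5B subgenomic replicon) was kept with 0.25 mg/ml G418 and plated at 10,000 cells/well without G418. Next day, serial dilutions in DMEM/10% FBS/0.5% DMSO were added for 72 h. Replicon RNA was measured by TaqMan RT-PCR and normalized to total RNA. Mean ± SD, ≥3 experiments.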"}, "[8]": {"assay": "AUC (0 to infinity) in dog at 5 mg/kg, po", "format": "ADME, organism-based, Canis lupus familiaris", "set-up": "time infinity, dose 5 mg/kg, route oral", "conditions": "plasma", "summary_of_the_method": "(§1)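 Single oral dose of 5 mg/kg in 0.5% Methocel with 0.3% Tween 80 (10 ml/kg) to fasted male animals: Sprague-Dawley rats (275-300 g, overnight fast with 10% dextrose water), rhesus monkeys, beagle dogs. Rat blood from cannulated carotid at 0-8 h, pooled from 3 rats per time point; monkey/dog n=3. Plasma solid-phase extracted, LC-MS/MS at m/z 869.3; noncompartmental analysis.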"}, "[9]": {"assay": "Mean retention time in monkey at 5 mg/kg, po", "format": "ADME, organism-based, Macaca mulatta", "set-up": "dose 5 mg/kg, route oral", "conditions": "rhesus monkey, in vivo", "summary_of_the_method": "(§2)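 Fasted male rhesus monkeys (3.0-4.8 kg) given a single oral dose in 0.5% Methocel/0.3% Tween 80. Plasma taken by solid-phase extraction and measured by LC-MS/MS at m/z 869.3 (LOQ 10 nM). Noncompartmental analysis. Mean ± SE for three males.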"}, "[10]": {"molecular_target": "Small conductance calcium-activated potassium channel (Rattus norvegicus) (UniProt P70604+P70606+P70605)", "assay": "Inhibition of rat Small conductance calcium-activated potassium channel at 10 uM", "format": "protein assay"}, "Mesocricetus auratus": {"species": "Mesocricetus auratus", "assay": "Inhibition of syrian hamster potassium channel-ATP at 10 uM"}, "[11]": {"molecular_target": "Matrix metalloproteinase-14 (Homo sapiens) (UniProt P50281)", "assay": "Inhibition of human MMP-14 at 10 uM"}, "[12]": {"molecular_target": "Interstitial collagenase (Homo sapiens) (UniProt P03956)", "assay": "Inhibition of human MMP-1 at 10 uM"}, "[13]": {"molecular_target": "Alpha-1A adrenergic receptor (Rattus norvegicus) (UniProt P43140)", "assay": "Inhibition of rat adrenergic receptor Alpha-1at 10 uM"}, "[14]": {"molecular_target": "Alpha-2A adrenergic receptor (Rattus norvegicus) (UniProt P22909)", "assay": "Inhibition of rat adrenergic receptor Alpha-2 at 10 uM"}, "[15]": {"molecular_target": "Plasminogen (Homo sapiens) (UniProt P00747)", "assay": "Inhibition of human plasmin at 10 uM"}, "[16]": {"molecular_target": "Tissue-type plasminogen activator (Homo sapiens) (UniProt P00750)", "sequence (P00750 36-562 limits assumed)": "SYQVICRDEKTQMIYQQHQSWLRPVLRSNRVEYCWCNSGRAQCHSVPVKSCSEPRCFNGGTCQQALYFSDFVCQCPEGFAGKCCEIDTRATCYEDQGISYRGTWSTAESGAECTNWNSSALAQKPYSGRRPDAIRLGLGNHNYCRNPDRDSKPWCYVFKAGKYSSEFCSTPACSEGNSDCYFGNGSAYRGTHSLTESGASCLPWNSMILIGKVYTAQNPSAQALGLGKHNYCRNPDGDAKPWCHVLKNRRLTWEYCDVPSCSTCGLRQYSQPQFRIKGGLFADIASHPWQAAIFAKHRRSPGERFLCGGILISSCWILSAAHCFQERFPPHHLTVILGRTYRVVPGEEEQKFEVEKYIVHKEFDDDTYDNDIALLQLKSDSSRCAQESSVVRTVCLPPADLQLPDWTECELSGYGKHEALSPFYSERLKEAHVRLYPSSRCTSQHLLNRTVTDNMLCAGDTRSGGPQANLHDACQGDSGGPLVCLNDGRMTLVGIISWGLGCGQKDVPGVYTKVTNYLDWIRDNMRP", "assay": "Inhibition of human tPA at 10 uM"}, "[17]": {"assay": "AUC in monkey at 5 mg/kg, po", "format": "ADME, organism-based, Macaca mulatta", "set-up": "dose 5 mg/kg, route oral", "conditions": "rhesus monkey, plasma", "summary_of_the_method": "as §1"}, "Rattus norvegicus [18]": {"species": "Rattus norvegicus", "assay": "Inhibition of rat 5-HT3 receptor at 10 uM"}, "[19]": {"molecular_target": "Pro-cathepsin H (Homo sapiens) (UniProt P09668)", "assay": "Inhibition of human cathepsin H at 10 uM"}, "[20]": {"molecular_target": "D(4) dopamine receptor (Homo sapiens) (UniProt P21917)", "assay": "Inhibition of human dopamine receptor 4.4 at 10 uM"}, "[21]": {"molecular_target": "Acetylcholinesterase (Homo sapiens) (UniProt P22303)", "assay": "Inhibition of human acetylcholinesterase at 10 uM"}, "[22]": {"molecular_target": "D(1A) dopamine receptor (Homo sapiens) (UniProt P21728)", "assay": "Inhibition of human dopamine receptor 1 at 10 uM"}, "[23]": {"molecular_target": "D(2) dopamine receptor (Homo sapiens) (UniProt P14416)", "assay": "Inhibition of human dopamine receptor 2s at 10 uM"}, "[24]": {"molecular_target": "Stromelysin-1 (Homo sapiens) (UniProt P08254)", "sequence (P08254 100-477 limits assumed)": "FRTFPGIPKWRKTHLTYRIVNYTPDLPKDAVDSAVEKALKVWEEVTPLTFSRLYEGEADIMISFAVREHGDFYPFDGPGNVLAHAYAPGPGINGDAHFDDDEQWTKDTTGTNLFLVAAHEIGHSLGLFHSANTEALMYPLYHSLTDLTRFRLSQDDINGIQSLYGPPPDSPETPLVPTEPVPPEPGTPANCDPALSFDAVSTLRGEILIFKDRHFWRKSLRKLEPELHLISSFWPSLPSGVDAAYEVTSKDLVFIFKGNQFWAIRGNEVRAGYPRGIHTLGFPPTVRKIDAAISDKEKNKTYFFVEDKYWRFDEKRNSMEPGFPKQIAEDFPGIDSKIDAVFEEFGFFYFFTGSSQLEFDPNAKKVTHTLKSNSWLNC", "assay": "Inhibition of human MMP-3 at 10 uM"}, "Cathepsin C (Bos taurus)": {"molecular_target": "Cathepsin C (Bos taurus) (UniProt Q864S1)", "sequence (Q864S1 as listed by the source)": "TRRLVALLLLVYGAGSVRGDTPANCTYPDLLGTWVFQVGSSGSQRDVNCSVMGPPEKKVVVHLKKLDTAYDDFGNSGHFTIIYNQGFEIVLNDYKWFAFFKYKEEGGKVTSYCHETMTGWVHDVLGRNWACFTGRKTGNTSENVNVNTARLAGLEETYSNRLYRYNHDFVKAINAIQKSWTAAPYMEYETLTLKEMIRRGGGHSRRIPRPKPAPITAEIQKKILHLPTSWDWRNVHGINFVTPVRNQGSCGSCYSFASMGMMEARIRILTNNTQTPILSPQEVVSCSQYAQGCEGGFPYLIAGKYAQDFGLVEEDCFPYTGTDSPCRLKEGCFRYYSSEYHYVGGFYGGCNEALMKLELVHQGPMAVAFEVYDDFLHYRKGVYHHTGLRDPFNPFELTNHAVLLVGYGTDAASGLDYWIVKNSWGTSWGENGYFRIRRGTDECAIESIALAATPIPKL", "assay": "Inhibition of bovine cathepsin C at 10 uM"}, "Hepatitis C virus [25]": {"test_system": "Hepatitis C virus", "assay": "Inhibition of HCV 1b NS3/4A protease", "set-up": "species or system Hepatitis C virus subtype 1b", "conditions": "read-out: Ki(app)", "summary_of_the_method": "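Full-length NS3 coexpressed with the 54-residue NS4A, 0.5 nM (2.5 nM for genotype 1a). Substrate was 5 μM anthranilyl-DDIVPAbu[C(O)-O]AMY(3-NO2)TW-OH in 50 mM Tris pH 8.0, 0.25 M citrate, 0.01% dodecylmaltoside, 1 mM TCEP, 5% DMSO. Run at 23°C for 60-70 min, stopped with MES pH 5.8, read by product fluorescence. IC50 converted to apparent Ki via IC50=Ki(1+[S]/Km). Mean ± SD, ≥3 experiments.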"}, "[26]": {"molecular_target": "Cathepsin Z (Homo sapiens) (UniProt Q9UBR2)", "sequence (Q9UBR2 whole entry)": "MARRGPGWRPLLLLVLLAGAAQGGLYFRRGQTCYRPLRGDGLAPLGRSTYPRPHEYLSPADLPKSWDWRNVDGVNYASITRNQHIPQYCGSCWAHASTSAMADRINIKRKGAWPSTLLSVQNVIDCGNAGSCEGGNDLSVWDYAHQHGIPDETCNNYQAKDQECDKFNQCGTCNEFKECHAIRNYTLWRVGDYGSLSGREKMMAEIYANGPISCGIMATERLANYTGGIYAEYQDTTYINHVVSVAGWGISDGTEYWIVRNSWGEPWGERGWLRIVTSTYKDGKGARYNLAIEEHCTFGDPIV", "assay": "Inhibition of human cathepsin X at 10 uM"}, "[27]": {"assay": "Cmax in Sprague-Dawley rat at 5 mg/kg, po", "format": "ADME, organism-based, Sparague-Dawley", "set-up": "dose 5 mg/kg, route oral", "conditions": "in vivo", "summary_of_the_method": "as §1"}, "Rattus norvegicus [28]": {"species": "Rattus norvegicus", "assay": "Inhibition of rat GABA-A receptor, benzodiazepine central at 10 uM"}, "Rattus norvegicus [29]": {"species": "Rattus norvegicus", "assay": "Inhibition of rat sodium channel site 2 at 10 uM"}, "Rattus norvegicus [30]": {"species": "Rattus norvegicus", "assay": "Inhibition of rat GABA B receptor at 10 uM"}, "[31]": {"molecular_target": "5-hydroxytryptamine receptor 1A (Homo sapiens) (UniProt P08908)", "assay": "Inhibition of human 5-HT1A receptor at 10 uM"}, "[32]": {"molecular_target": "Cathepsin D (Homo sapiens) (UniProt P07339)", "assay": "Inhibition of human cathepsin D", "conditions": "concentration not given here"}, "Caspase-5 (Homo sapiens)": {"molecular_target": "Caspase-5 (Homo sapiens) (UniProt P51878)", "sequence (P51878 137-327 limits assumed)": "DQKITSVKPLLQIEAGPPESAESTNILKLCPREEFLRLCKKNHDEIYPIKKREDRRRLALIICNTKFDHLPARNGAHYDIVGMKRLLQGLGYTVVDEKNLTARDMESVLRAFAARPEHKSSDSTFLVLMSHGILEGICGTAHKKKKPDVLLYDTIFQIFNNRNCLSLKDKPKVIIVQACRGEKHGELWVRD", "sequence (P51878 347-434 limits assumed)": "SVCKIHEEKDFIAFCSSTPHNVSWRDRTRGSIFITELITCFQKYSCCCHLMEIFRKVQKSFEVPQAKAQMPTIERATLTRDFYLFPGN", "assay": "Inhibition of human caspase-5 at 10 uM"}, "[33]": {"assay": "Tmax in monkey at 5 mg/kg, po", "format": "ADME, organism-based, Macaca mulatta", "set-up": "dose 5 mg/kg, route oral", "conditions": "rhesus monkey, in vivo", "summary_of_the_method": "as §2"}, "Caspase-3 (Homo sapiens)": {"molecular_target": "Caspase-3 (Homo sapiens) (UniProt P42574)", "assay": "Inhibition of human caspase-3 at 10 uM"}, "Homo sapiens [34]": {"species": "Homo sapiens", "assay": "Inhibition of human tryptase at 10 uM"}, "[35]": {"molecular_target": "Angiotensin-converting enzyme (Homo sapiens) (UniProt P12821)", "sequence (P12821 whole entry)": "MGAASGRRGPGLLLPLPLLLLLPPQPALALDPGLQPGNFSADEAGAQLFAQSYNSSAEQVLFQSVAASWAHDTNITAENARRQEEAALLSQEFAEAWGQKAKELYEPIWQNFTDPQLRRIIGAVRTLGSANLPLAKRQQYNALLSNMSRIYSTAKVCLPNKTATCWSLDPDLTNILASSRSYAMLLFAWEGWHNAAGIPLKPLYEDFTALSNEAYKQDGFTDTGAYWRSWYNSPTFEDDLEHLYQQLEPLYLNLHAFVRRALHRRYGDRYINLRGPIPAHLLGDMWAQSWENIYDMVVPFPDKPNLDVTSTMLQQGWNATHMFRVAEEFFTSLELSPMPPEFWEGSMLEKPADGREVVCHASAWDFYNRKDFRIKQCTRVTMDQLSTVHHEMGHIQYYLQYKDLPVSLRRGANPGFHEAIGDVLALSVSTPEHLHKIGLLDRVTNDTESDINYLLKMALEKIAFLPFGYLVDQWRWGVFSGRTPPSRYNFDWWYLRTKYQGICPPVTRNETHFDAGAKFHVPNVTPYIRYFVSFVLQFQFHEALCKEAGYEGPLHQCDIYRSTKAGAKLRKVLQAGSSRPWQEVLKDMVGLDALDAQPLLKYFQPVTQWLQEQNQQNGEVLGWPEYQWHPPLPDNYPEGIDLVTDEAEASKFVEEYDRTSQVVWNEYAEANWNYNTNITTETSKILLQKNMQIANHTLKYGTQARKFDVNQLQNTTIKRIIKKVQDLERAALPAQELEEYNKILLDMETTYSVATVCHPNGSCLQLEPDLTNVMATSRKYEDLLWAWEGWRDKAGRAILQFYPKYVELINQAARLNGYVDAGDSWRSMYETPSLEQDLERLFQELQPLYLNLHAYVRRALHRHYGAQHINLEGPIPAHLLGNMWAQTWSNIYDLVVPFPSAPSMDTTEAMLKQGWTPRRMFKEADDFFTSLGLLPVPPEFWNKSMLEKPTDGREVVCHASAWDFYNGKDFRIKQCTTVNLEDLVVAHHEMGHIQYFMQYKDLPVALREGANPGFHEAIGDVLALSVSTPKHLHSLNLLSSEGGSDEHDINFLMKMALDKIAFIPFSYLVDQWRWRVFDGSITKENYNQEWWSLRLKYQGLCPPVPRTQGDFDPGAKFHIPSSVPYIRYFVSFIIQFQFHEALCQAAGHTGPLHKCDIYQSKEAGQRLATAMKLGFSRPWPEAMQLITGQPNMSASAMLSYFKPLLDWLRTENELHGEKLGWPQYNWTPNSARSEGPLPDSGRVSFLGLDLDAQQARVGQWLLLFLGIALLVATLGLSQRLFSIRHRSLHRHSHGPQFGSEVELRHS", "assay": "Inhibition of human ACE at 10 uM"}, "[36]": {"molecular_target": "Procathepsin L (Homo sapiens) (UniProt P07711)", "sequence (P07711 114-333 limits assumed)": "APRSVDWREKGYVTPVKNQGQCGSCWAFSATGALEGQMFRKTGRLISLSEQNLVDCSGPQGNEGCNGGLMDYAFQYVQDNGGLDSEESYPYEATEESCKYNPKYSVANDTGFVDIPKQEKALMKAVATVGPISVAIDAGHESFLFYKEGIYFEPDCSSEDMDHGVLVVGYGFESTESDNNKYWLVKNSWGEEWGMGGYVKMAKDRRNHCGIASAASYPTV", "assay": "Inhibition of human cathepsin L at 10 uM"}},
  "note": "pEC50, pKi: −log10 of the molar value.",
  "data": [
    {"molecule": "C=C[C@@H]1C[C@]1(NC(=O)[C@@H]1C[C@@H](Oc2cc(-c3csc(NC(=O)C(C)C)n3)nc3c(Br)c(OC)ccc23)CN1C(=O)[C@@H](NC(=O)OC1CCCC1)C(C)(C)C)C(=O)O", "values": [
      {"measurement": "inhibition", "setting": "[1]", "result": 3, "unit": "%"},
      {"measurement": "CC50", "setting": "Huh-7", "result": 30000, "unit": "nM"},
      {"measurement": "inhibition", "setting": "[2]", "result": 6, "unit": "%"},
      {"measurement": "inhibition", "setting": "Caspase-4 (Homo sapiens)", "result": 33, "unit": "%"},
      {"measurement": "inhibition", "setting": "[3]", "result": 20, "unit": "%"},
      {"measurement": "inhibition", "setting": "Homo sapiens [4]", "result": 0, "unit": "%"},
      {"measurement": "inhibition", "setting": "[5]", "result": 3, "unit": "%"},
      {"measurement": "inhibition", "setting": "Homo sapiens [6]", "result": 58, "unit": "%"},
      {"measurement": "pEC50", "setting": "Hepatitis C virus [7]", "result": 7.30},
      {"measurement": "AUC(0-inf)", "setting": "[8]", "result": 14, "unit": "µM·h"},
      {"measurement": "MRT", "setting": "[9]", "result": 2.6, "unit": "h"},
      {"measurement": "inhibition", "setting": "[10]", "result": 2, "unit": "%"},
      {"measurement": "inhibition", "setting": "Mesocricetus auratus", "result": 12, "unit": "%"},
      {"measurement": "inhibition", "setting": "[11]", "result": 3, "unit": "%"},
      {"measurement": "inhibition", "setting": "[12]", "result": 19, "unit": "%"},
      {"measurement": "inhibition", "setting": "[13]", "result": 4, "unit": "%"},
      {"measurement": "inhibition", "setting": "[14]", "result": 18, "unit": "%"},
      {"measurement": "inhibition", "setting": "[15]", "result": 18, "unit": "%"},
      {"measurement": "inhibition", "setting": "[16]", "result": 2, "unit": "%"},
      {"measurement": "AUC", "setting": "[17]", "result": 8.3, "unit": "µM·h"},
      {"measurement": "inhibition", "setting": "Rattus norvegicus [18]", "result": 7, "unit": "%"},
      {"measurement": "inhibition", "setting": "[19]", "result": 21, "unit": "%"},
      {"measurement": "inhibition", "setting": "[20]", "result": 39, "unit": "%"},
      {"measurement": "inhibition", "setting": "[21]", "result": 20, "unit": "%"},
      {"measurement": "inhibition", "setting": "[22]", "result": 14, "unit": "%"},
      {"measurement": "inhibition", "setting": "[23]", "result": 10, "unit": "%"},
      {"measurement": "inhibition", "setting": "[24]", "result": 11, "unit": "%"},
      {"measurement": "inhibition", "setting": "Cathepsin C (Bos taurus)", "result": 1, "unit": "%"},
      {"measurement": "pKi", "setting": "Hepatitis C virus [25]", "result": 8.55},
      {"measurement": "inhibition", "setting": "[26]", "result": 0, "unit": "%"},
      {"measurement": "Cmax", "setting": "[27]", "result": 410, "unit": "nM"},
      {"measurement": "inhibition", "setting": "Rattus norvegicus [28]", "result": 12, "unit": "%"},
      {"measurement": "inhibition", "setting": "Rattus norvegicus [29]", "result": 12, "unit": "%"},
      {"measurement": "inhibition", "setting": "Rattus norvegicus [30]", "result": 9, "unit": "%"},
      {"measurement": "inhibition", "setting": "[31]", "result": 18, "unit": "%"},
      {"measurement": "inhibition", "setting": "[32]", "result": 43, "unit": "%"},
      {"measurement": "inhibition", "setting": "Caspase-5 (Homo sapiens)", "result": 24, "unit": "%"},
      {"measurement": "Tmax", "setting": "[33]", "result": 2, "unit": "h"},
      {"measurement": "inhibition", "setting": "Caspase-3 (Homo sapiens)", "result": 5, "unit": "%"},
      {"measurement": "inhibition", "setting": "Homo sapiens [34]", "result": 5, "unit": "%"},
      {"measurement": "inhibition", "setting": "[35]", "result": 5, "unit": "%"},
      {"measurement": "inhibition", "setting": "[36]", "result": 7, "unit": "%"}
    ]}
  ]
}
